# Test results reported in ChEMBL document CHEMBL1914334, “Discovery and characterization of potent and selective 4-oxo-4-(5-(5-phenyl-1,2,4-oxadiazol-3-yl)indolin-1-yl)butanoic acids as S1P₁ agonists” (Bioorg Med Chem Lett, 2011).
# The source made the active and inactive calls. The calls are words filed in the database; no cut-off is given here.
# What was measured:
# Salmonella typhimurium [1] = assay: Mutagenic activity in Salmonella Typhimurium TA100 by Ames test in presence of S9 fraction; format: toxicity, organism-based; details: salmonella enterica subsp. enterica serovar typhimurium
# [2] = target: Sphingosine 1-phosphate receptor 3 (Homo sapiens, UniProt Q99500); assay: Agonist activity at recombinant human S1P3 receptor expressed in HEK293 cells after 2 hrs by beta-arrestin assay; format: functional, cell-based
# [3] = Volume of distribution at steady state in Sprague-Dawley rat at 2 mg/kg, iv and 3 mg/kg, po; format: ADME, organism-based; details: in vivo, read-out: Vdss
# [4] = target: T1, Sphingosine 1-phosphate receptor 1 (Homo sapiens, UniProt P21453); assay: Agonist activity at human S1P1 receptor expressed in HEK293 cells assessed as inhibition of forskolin-stimulated cAMP production after 1 hr by HTRF assay; format: functional, cell-based
# How it was run: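 Human S1P₁ cAMP HTRF read-out; each EC₅₀ is the mean of three or more replicates.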
# [5] = target: Voltage-gated inwardly rectifying potassium channel KCNH2 (Homo sapiens, UniProt Q12809); assay: Displacement of [3H]astemizole from human ERG
# [6] = Protein binding in rat; format: ADME, organism-based; details: in vivo, read-out: PB (converted)
# Salmonella typhimurium [7] = assay: Mutagenic activity in Salmonella Typhimurium TA97a by Ames test in presence of S9 fraction; format: toxicity, organism-based; details: salmonella enterica subsp. enterica serovar typhimurium
# Mus musculus [8] = assay: Immunomodulatory activity BALB/C mouse assessed as induction of lymphopenia at 0.3 to 3 mg/kg, po after 24 hrs; format: functional, organism-based; details: 1 to 10 mg/kg, in the assay text read “1 to 10 mg/kg” for “0.3 to 3 mg/kg”
# [9] = Metabolic stability in rat liver microsomes assessed as half life; format: ADME, Microsome
# [10] = Cmax in Sprague-Dawley rat at 2 mg/kg, iv and 3 mg/kg, po; format: ADME, organism-based; details: in vivo
# [11] = AUC (0 to last) in Sprague-Dawley rat at 2 mg/kg, iv and 3 mg/kg, po; format: ADME, organism-based; details: plasma
# Cytochrome P450 2D6 = Cytochrome P450 2D6 (Homo sapiens, UniProt P10635); assay: Inhibition of CYP2D6; format: ADME
# [12] = target: Sphingosine 1-phosphate receptor 2 (Homo sapiens, UniProt O95136); assay: Agonist activity at recombinant human S1P2 receptor expressed in HEK293 cells after 2 hrs by beta-arrestin assay; format: functional, cell-based
# [13] = Agonist activity at monkey S1P1 receptor expressed in HEK293 cells assessed as inhibition of forskolin-stimulated cAMP production after 1 hr by HTRF assay; format: functional, cell-based; details: Macaca mulatta, HEK293, 1 h
# hERG (KCNH2) = hERG (KCNH2) (Homo sapiens, UniProt Q12809); assay: Inhibition of human ERG at 3 uM by patch clamp assay
# Salmonella typhimurium [14] = assay: Mutagenic activity in Salmonella Typhimurium TA1535 by Ames test in presence of S9 fraction; format: toxicity, organism-based; details: salmonella enterica subsp. enterica serovar typhimurium
# Salmonella typhimurium [15] = assay: Mutagenic activity in Salmonella Typhimurium TA98 by Ames test in absence of S9 fraction; format: toxicity, organism-based; details: salmonella enterica subsp. enterica serovar typhimurium
# Cytochrome P450 3A4 = Cytochrome P450 3A4 (Homo sapiens, UniProt P08684); assay: Inhibition of CYP3A4; format: ADME
# [16] = Clearance in Sprague-Dawley rat at 2 mg/kg, iv and 3 mg/kg, po; format: ADME, organism-based; details: in vivo
# [17] = Metabolic stability in human liver microsomes assessed as half life; format: ADME, Microsome
# Cytochrome P450 1A2 = target: T2, Cytochrome P450 1A2 (Homo sapiens, UniProt P05177); assay: Inhibition of CYP1A2; format: ADME
# T2 sequence (P05177 whole entry): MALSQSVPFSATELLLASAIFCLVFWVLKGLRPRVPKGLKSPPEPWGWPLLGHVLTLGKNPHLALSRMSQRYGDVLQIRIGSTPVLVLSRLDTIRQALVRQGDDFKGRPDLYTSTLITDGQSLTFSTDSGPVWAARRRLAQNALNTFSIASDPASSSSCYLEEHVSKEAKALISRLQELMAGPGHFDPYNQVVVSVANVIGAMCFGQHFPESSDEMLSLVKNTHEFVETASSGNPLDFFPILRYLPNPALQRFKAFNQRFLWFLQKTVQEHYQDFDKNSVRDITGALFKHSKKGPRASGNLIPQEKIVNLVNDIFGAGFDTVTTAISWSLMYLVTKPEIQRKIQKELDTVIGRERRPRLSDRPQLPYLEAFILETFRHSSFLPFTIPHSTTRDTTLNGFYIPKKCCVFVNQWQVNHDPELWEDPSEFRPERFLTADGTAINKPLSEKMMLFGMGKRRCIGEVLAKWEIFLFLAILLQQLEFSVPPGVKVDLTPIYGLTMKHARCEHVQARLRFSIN
# Mus musculus [18] = assay: Immunomodulatory activity in po dosed BALB/C mouse assessed as induction of lymphopenia after 16 hrs; format: functional, organism-based
# How it was run: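 Male BALB/c mice were dosed orally at 1, 3 or 10 mg/kg, or with vehicle (0.5% methylcellulose in water). Blood was sampled up to 24 h post-dose for lymphocyte counts and plasma drug levels (mean ± SD). An indirect PK/PD model was fitted to give the blood concentration suppressing lymphocytes by 50%.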
# Cytochrome P450 2C19 = Cytochrome P450 2C19 (Homo sapiens, UniProt P33261); assay: Inhibition of CYP2C19; format: ADME
# [19] = Oral bioavailability in Sprague-Dawley rat at 3 mg/kg; format: ADME, organism-based; details: in vivo
# [20] = target: Sphingosine 1-phosphate receptor 1 (Mus musculus, UniProt O08530); assay: Agonist activity at mouse S1P1 receptor expressed in HEK293 cells assessed as inhibition of forskolin-stimulated cAMP production after 1 hr by HTRF assay; format: functional, cell-based
# [21] = target: T1, Sphingosine 1-phosphate receptor 1; assay: Agonist activity at recombinant human S1P1 receptor expressed in HEK293 cells after 2 hrs by beta-arrestin assay; format: functional, cell-based
# [22] = target: Sphingosine 1-phosphate receptor 1 (Rattus norvegicus, UniProt P48303); assay: Agonist activity at rat S1P1 receptor expressed in HEK293 cells assessed as inhibition of forskolin-stimulated cAMP production after 1 hr by HTRF assay; format: functional, cell-based
# Salmonella typhimurium [23] = assay: Mutagenic activity in Salmonella Typhimurium TA1535 by Ames test in absence of S9 fraction; format: toxicity, organism-based; details: salmonella enterica subsp. enterica serovar typhimurium
# Salmonella typhimurium [24] = assay: Mutagenic activity in Salmonella Typhimurium TA98 by Ames test in presence of S9 fraction; format: toxicity, organism-based; details: salmonella enterica subsp. enterica serovar typhimurium
# [25] = Half life in Sprague-Dawley rat at 2 mg/kg, iv and 3 mg/kg, po; format: ADME, organism-based; details: in vivo
# Cytochrome P450 2C9 = Cytochrome P450 2C9 (Homo sapiens, UniProt P11712); assay: Inhibition of CYP2C9; format: ADME
# [26] = Agonist activity at dog S1P1 receptor expressed in HEK293 cells assessed as inhibition of forskolin-stimulated cAMP production after 1 hr by HTRF assay; format: functional, cell-based; details: HEK293, 1 h
# [27] = Protein binding in human; format: ADME, organism-based; details: in vivo, read-out: PB (converted)
# [28] = Terminal half life in mouse; format: ADME, organism-based; details: in vivo, read-out: beta t1/2 (converted)
# Salmonella typhimurium [29] = assay: Mutagenic activity in Salmonella Typhimurium TA100 by Ames test in absence of S9 fraction; format: toxicity, organism-based; details: salmonella enterica subsp. enterica serovar typhimurium
# [30] = target: T3, Sphingosine 1-phosphate receptor 4 (Homo sapiens, UniProt O95977); assay: Agonist activity at recombinant human S1P4 receptor expressed in HEK293 cells after 2 hrs by beta-arrestin assay; format: functional, cell-based
# T3 sequence (O95977 whole entry): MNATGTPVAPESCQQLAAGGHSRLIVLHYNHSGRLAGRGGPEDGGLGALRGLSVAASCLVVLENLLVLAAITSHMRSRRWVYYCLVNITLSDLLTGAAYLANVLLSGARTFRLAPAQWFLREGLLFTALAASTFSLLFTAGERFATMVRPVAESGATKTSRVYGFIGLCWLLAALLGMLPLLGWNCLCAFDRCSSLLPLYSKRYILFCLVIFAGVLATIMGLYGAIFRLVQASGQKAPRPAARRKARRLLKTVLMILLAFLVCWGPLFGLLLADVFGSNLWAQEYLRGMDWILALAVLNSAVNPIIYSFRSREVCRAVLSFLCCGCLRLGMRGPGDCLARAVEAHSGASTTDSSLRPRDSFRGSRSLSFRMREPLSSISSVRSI
# [31] = Tmax in Sprague-Dawley rat at 2 mg/kg, iv and 3 mg/kg, po; format: ADME, organism-based; details: in vivo
# Salmonella typhimurium [32] = assay: Mutagenic activity in Salmonella Typhimurium TA97a by Ames test in absence of S9 fraction; format: toxicity, organism-based; details: salmonella enterica subsp. enterica serovar typhimurium
# [33] = target: Sphingosine 1-phosphate receptor 5 (Homo sapiens, UniProt Q9H228); assay: Agonist activity at recombinant human S1P5 receptor expressed in HEK293 cells after 2 hrs by beta-arrestin assay; format: functional, cell-based
# [34] = Oral bioavailability in Sprague-Dawley rat at 1.5 mg/kg; format: ADME, organism-based; details: in vivo
# Mus musculus [35] = assay: Immunomodulatory activity BALB/C mouse assessed as induction of lymphopenia at 1 mg/kg, po after 5 hrs; format: functional, organism-based; design: dose 1 mg/kg
# How it was run: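 Male BALB/c mice were given a single oral dose of 1.0 mg/kg or vehicle (0.5% methylcellulose). Blood lymphocytes were counted at one time point, 5 h post-dose, with n = 6 per dose group (mean ± SD). Lowering was judged relative to the vehicle group.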
# [36] = Clearance in Sprague-Dawley rat at 1 mg/kg, iv and 1.5 mg/kg, po; format: ADME, organism-based; details: in vivo
# [37] = AUC (0 to last) in Sprague-Dawley rat at 1 mg/kg, iv and 1.5 mg/kg, po; format: ADME, organism-based; details: plasma
# [38] = Volume of distribution at steady state in Sprague-Dawley rat at 1 mg/kg, iv and 1.5 mg/kg, po; format: ADME, organism-based; details: in vivo, read-out: Vdss
# [39] = Tmax in Sprague-Dawley rat at 1 mg/kg, iv and 1.5 mg/kg, po; format: ADME, organism-based; details: in vivo
# [40] = Cmax in Sprague-Dawley rat at 1 mg/kg, iv and 1.5 mg/kg, po; format: ADME, organism-based; details: in vivo
# [41] = Half life in Sprague-Dawley rat at 1 mg/kg, iv and 1.5 mg/kg, po; format: ADME, organism-based; details: in vivo
# T1 sequence (P21453 whole entry): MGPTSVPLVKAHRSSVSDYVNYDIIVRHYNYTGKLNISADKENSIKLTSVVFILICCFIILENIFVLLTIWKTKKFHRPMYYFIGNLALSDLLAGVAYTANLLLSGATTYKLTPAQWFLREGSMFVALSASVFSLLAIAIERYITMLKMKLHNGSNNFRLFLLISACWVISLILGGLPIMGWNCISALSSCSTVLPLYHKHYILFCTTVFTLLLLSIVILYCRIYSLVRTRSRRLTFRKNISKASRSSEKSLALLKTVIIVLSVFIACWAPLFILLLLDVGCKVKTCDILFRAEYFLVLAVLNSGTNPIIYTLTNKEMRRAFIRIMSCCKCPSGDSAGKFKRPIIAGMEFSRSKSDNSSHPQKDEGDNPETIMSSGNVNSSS
# Chain of Cytochrome P450 2C9 (P11712 whole entry): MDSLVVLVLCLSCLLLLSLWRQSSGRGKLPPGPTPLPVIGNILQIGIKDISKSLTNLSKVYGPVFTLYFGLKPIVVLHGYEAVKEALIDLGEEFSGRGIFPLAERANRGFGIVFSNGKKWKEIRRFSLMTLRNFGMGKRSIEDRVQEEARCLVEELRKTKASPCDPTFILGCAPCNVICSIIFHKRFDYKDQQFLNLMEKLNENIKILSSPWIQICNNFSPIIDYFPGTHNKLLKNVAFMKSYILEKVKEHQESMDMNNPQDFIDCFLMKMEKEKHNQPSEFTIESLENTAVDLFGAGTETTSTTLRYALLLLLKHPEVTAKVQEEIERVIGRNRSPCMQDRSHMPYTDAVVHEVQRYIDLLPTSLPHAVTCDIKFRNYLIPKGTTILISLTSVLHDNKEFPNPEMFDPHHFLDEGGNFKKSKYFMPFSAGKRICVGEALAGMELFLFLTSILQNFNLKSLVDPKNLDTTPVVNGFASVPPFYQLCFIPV
# Chain of hERG (KCNH2) (Q12809 whole entry): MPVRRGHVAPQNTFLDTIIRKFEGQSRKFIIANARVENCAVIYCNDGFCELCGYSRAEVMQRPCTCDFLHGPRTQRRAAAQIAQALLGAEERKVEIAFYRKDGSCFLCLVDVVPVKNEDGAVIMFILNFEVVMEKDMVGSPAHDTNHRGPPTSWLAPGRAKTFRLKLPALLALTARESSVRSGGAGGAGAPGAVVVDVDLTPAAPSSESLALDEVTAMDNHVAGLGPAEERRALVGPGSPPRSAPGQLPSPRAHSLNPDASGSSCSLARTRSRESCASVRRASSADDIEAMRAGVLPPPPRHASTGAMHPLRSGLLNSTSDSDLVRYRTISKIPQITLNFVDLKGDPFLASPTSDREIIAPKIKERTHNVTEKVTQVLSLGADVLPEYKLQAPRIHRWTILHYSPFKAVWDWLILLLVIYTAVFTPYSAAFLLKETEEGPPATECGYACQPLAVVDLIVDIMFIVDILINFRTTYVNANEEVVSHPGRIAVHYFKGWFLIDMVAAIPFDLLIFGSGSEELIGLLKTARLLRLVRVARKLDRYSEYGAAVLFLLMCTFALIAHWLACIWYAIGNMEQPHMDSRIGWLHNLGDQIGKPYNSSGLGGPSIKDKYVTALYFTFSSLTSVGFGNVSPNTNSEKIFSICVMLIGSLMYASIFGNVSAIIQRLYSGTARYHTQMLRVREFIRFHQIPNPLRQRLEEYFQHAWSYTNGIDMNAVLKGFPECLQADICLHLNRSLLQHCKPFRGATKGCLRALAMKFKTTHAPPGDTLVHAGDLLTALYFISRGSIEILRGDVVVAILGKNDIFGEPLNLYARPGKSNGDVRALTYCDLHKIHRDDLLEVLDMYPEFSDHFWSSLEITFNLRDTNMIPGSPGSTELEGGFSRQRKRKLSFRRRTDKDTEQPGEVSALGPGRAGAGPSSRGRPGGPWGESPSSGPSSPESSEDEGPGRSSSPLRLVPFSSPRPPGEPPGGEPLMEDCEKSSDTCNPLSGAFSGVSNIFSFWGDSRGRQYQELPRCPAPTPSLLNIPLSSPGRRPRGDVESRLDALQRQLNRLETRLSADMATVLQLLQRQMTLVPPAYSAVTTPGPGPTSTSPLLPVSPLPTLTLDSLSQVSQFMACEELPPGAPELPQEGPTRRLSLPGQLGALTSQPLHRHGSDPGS
# Chain of Voltage-gated inwardly rectifying potassium channel KCNH2 (Q12809 whole entry): as above
# Chain of Cytochrome P450 2C19 (P33261 whole entry): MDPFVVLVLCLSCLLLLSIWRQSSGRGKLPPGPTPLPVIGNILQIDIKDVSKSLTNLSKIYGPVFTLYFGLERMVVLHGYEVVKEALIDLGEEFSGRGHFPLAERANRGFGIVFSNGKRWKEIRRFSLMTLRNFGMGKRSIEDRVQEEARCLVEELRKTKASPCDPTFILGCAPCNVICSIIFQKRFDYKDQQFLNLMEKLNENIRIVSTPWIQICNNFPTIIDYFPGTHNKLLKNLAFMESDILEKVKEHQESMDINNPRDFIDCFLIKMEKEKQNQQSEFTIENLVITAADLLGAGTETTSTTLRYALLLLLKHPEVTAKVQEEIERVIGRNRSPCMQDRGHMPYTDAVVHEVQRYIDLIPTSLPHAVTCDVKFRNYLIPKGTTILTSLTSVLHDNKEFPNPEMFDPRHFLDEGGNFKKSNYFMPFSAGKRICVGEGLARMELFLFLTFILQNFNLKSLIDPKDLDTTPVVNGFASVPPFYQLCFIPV
# Chain of Sphingosine 1-phosphate receptor 3 (Q99500 whole entry): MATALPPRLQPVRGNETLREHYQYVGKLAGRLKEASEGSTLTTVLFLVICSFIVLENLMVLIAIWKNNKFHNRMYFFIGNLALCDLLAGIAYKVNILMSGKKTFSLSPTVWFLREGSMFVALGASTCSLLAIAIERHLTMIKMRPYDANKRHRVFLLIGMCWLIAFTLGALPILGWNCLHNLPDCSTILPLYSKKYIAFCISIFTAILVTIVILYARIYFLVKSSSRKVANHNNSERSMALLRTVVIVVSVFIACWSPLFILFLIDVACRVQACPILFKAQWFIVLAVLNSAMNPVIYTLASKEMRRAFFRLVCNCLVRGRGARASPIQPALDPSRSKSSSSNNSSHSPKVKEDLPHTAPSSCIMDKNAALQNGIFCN
# Chain of Cytochrome P450 2D6 (P10635 whole entry): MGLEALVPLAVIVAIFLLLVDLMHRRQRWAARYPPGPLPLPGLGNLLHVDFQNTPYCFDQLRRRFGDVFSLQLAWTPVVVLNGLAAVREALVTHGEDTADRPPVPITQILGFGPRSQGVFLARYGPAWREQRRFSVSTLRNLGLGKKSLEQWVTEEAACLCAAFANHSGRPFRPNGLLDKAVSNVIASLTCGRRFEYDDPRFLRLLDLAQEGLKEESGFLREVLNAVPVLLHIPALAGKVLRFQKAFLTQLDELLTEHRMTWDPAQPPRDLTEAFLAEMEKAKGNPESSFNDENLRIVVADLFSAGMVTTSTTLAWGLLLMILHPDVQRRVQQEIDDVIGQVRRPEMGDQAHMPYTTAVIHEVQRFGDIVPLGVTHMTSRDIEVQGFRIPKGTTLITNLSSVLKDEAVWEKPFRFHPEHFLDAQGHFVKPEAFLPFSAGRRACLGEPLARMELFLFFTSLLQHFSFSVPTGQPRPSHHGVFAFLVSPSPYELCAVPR
# Chain of Sphingosine 1-phosphate receptor 1 (Rattus norvegicus, UniProt P48303) (P48303 whole entry): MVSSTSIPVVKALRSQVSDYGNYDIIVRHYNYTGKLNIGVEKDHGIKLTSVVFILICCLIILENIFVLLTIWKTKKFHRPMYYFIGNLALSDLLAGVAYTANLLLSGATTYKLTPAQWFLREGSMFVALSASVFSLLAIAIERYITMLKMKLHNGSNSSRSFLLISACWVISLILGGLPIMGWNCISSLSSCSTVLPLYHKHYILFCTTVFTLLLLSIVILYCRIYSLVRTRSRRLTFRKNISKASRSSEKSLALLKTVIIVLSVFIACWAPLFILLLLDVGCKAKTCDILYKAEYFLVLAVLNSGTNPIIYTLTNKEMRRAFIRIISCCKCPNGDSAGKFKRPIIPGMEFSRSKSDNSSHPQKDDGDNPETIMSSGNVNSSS
SMILES,Activity (Salmonella typhimurium [1]),EC50 [2] [µM],EC50 [4] [µM],IC50 [5] [µM],Activity (Salmonella typhimurium [7]),half-life [9] [h],IC50 (Cytochrome P450 2D6) [µM],EC50 [12] [µM],EC50 [13] [µM],inhibition at 3 µM (hERG (KCNH2)) [%],Activity (Salmonella typhimurium [14]),Activity (Salmonella typhimurium [15]),IC50 (Cytochrome P450 3A4) [µM],half-life [17] [h],IC50 (Cytochrome P450 1A2) [µM],IC50 (Cytochrome P450 2C19) [µM],EC50 [20] [µM],EC50 [21] [µM],EC50 [22] [µM],Activity (Salmonella typhimurium [23]),also measured
N#Cc1cc(OC(F)(F)F)cc(-c2nc(-c3ccc4c(c3)CCN4C(=O)CCC(=O)O)no2)c1,Non-toxic,> 100,0.0012,> 100,Non-toxic,> 1,> 50,> 100,0.0008,13,Non-toxic,Non-toxic,> 50,> 1,> 50,> 50,0.0011,0.031,0.001,Non-toxic,Vd [3]: 0.275 L/kg; fraction unbound [6]: 0.007; Activity (Mus musculus [8]): inactive; Cmax [10]: 3820 ng/mL; AUC(0-t) [11]: 20200 ng·h/mL; clearance [16]: 0.75 mL/min/kg; IC50 (Mus musculus [18]): 0.431 µg/mL; bioavailability [19]: 32.8%; Activity (Salmonella typhimurium [24]): Non-toxic; half-life [25]: 2.9 h; IC50 (Cytochrome P450 2C9): > 50 µM; EC50 [26]: 0.0007 µM; fraction unbound [27]: 0.003; half-life [28]: 3 h; Activity (Salmonella typhimurium [29]): Non-toxic; EC50 [30]: 1.33 µM; Tmax [31]: 2 h; Activity (Salmonella typhimurium [32]): Non-toxic; EC50 [33]: 0.109 µM
O=C(O)CCC(=O)N1CCc2cc(-c3noc(-c4cc(C(F)(F)F)cc(C(F)(F)F)c4)n3)ccc21,Non-toxic,3.1,0.0046,> 100,Non-toxic,> 1,> 50,> 100,0.0011,< 10,Non-toxic,Non-toxic,> 50,> 1,> 50,> 50,0.0014,0.039,0.0013,Non-toxic,bioavailability [34]: 50.2%; Activity (Mus musculus [35]): Active; clearance [36]: 0.633 mL/min/kg; AUC(0-t) [37]: 16000 ng·h/mL; Vd [38]: 0.564 L/kg; Tmax [39]: 3 h; Activity (Salmonella typhimurium [24]): Non-toxic; Cmax [40]: 1740 ng/mL; IC50 (Cytochrome P450 2C9): 34.8 µM; EC50 [26]: 0.0013 µM; fraction unbound [27]: 0.006; Activity (Salmonella typhimurium [29]): Non-toxic; half-life [41]: 8.5 h; EC50 [30]: 0.16 µM; Activity (Salmonella typhimurium [32]): Non-toxic; EC50 [33]: 0.088 µM
